Activity calls are given as the source filed them. The rule behind the calls is not given here.
What was measured:
[1] = Cytotoxicity against Sprague-Dawley rat cortical neurons assessed as cell viability at 10 uM by LDH assay; details: cortical neurone
[2] = Antioxidant activity assessed as AAPH-induced free radical scavenging activity at 25 uM preincubated for 30 mins followed by AAPH induction measured every 5 mins for 9 hrs by ORAC assay relative to vehicle-treated control; format: functional
Method in brief: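 ORAC: area under the fluorescence decay curve (netAUC) expressed as fold change relative to vehicle control. Mean ± SEM, N = 12; trolox included as reference.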

[3] = system: Radical scavenging activity; test: Antioxidant activity assessed as inhibition of DPPH-induced free radical generation at 80 uM after 30 mins relative to control; format: functional
Method in brief: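 DPPH scavenging given as % inhibition of DPPH absorbance, with values derived from a standard dose–response curve of vitamin C (0–500 µM). Mean ± SEM, N = 9.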

Cortical neurone [4] = test: Anti-excitotoxic activity in Sprague-Dawley rat cortical neurons assessed as reduction of NMDA-evoked neuronal injury at 10 uM incubated for 30 mins prior to NMDA induction and maintained during NMDA induction for 15 mins measured after 9 hrs; format: functional
Method in brief: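 Rat cortical neurons exposed to NMDA for 15 min, then incubated 9 h. Compound or MK801 (10 µM) added 30 min before and kept during NMDA. Injury scored as % inhibition of LDH release, given as median with interquartile range; N = 9–18.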

Cortical neurone [5] = test: Anti-ischemic activity in Sprague-Dawley rat cortical neurons assessed as reduction of oxygen-glucose deprivation-induced intracellular oxidative stress at 10 uM incubated for 30 mins prior to induction of oxygen-glucose deprivation and maintained during entire period of oxygen-glucose deprivation/reoxygenation measured after 1 hr by H2DCFDA staining-based […] microscopic analysis; format: functional, cell-based
Method in brief: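 Neurons pretreated 30 min before 90 min OGD, with treatment kept through reoxygenation. H2DCFDA loaded 1 h after reoxygenation; intracellular oxidative stress read as rise in fluorescence intensity 2 h later by imaging.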

Cortical neurone [6] = test: Anti-ischemic activity in Sprague-Dawley rat cortical neurons assessed as reduction of oxygen-glucose deprivation/reoxygenation-induced neuronal injury at 10 uM incubated for 30 mins prior to induction of oxygen-glucose deprivation and maintained during entire period of oxygen-glucose deprivation/reoxygenation measured after 9 hrs by LDH assay; format: functional
Method in brief: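 Rat cortical neurons given 90 min oxygen-glucose deprivation, then 9 h reoxygenation. Compound, MK801 or trolox (10 µM or indicated concentrations) applied 30 min before OGD and kept through OGD/R. Neuronal injury read by LDH assay; mean ± SEM, N = 24.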

Cortical neurone [7] = test: Anti-excitotoxic activity in Sprague-Dawley rat cortical neurons assessed as inhibition of NMDA-induced intracellular calcium uptake at 10 uM incubated for 30 mins prior to NMDA induction measured after 50 secs by fluo-3 AM staining-based […] microscopic analysis; format: functional, cell-based
Method in brief: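 Cultured rat cortical neurons loaded with Fluo-3 AM for 30 min with or without 10 µM compound, then exposed to NMDA. Intracellular free Ca2+ read 50 s after NMDA as fold change in integrated fluorescence density of Ca2+-bound Fluo-3 over basal. Median, interquartile range and min–max reported; N = 4–5; compared with NMDA-treated group.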

[8] = system: Radical scavenging activity; test: Antioxidant activity assessed as inhibition of DPPH-induced free radical generation at 1 to 500 uM after 30 mins relative to control; format: functional

Compound	Activity [1]	fold change (FC) [2]	inhibition [3]	Activity (Cortical neurone [4])	Activity (Cortical neurone [5])	Activity (Cortical neurone [6])	inhibition (Cortical neurone [7])	inhibition [8] [%]
CC1(C)[C@@H]2C[C@H]1C(/C=C/c1ccc(-c3ccccc3)cc1)=CC2=O	Non-toxic	1.85	inactive					
CC1(C)[C@@H]2C[C@H]1C(/C=C/c1ccc(O)c(O)c1)=CC2=O	Non-toxic	9.09	91.6%	Active	Active	Active		
CC1(C)[C@@H]2C[C@H]1C(/C=C/c1cccnc1)=CC2=O	Non-toxic	1.59	inactive					
CC1(C)[C@@H]2C[C@H]1C(/C=C/c1ccc(F)cc1)=CC2=O	Non-toxic	1.81	inactive					
CC1(C)[C@@H]2C[C@H]1C(/C=C/c1cccc(O)c1)=CC2=O	Non-toxic	5.11	inactive					
CC1(C)[C@@H]2C[C@H]1C(/C=C/c1ccccc1O)=CC2=O	Non-toxic	6.84	4.64%					
COc1ccc(/C=C/C2=CC(=O)[C@H]3C[C@@H]2C3(C)C)cc1	Non-toxic	2.64	inactive					
COc1ccc(/C=C/C2=CC(=O)[C@H]3C[C@@H]2C3(C)C)c(O)c1	Non-toxic	9.48	51.2%	Active				
CC1=CC(=O)[C@H]2C[C@@H]1C2(C)C [LEVOVERBENONE]	Non-toxic	1.19	inactive					
COc1ccc(/C=C/C2=CC(=O)[C@H]3C[C@@H]2C3(C)C)cc1OC	Non-toxic	2.73	inactive					
COc1cc(/C=C/C2=CC(=O)[C@H]3C[C@@H]2C3(C)C)cc(O)c1O [SP-8356]	Non-toxic	6.86	83.6%	Active	Active	Active	Active	
CC1(C)[C@@H]2C[C@H]1C(/C=C/c1ccc(O)c(Br)c1)=CC2=O	Non-toxic	11.6	29.4%					
CC1(C)[C@@H]2C[C@H]1C(/C=C/c1ccc(-n3cccc3)cc1)=CC2=O	Non-toxic	6.81	inactive					
COc1cc(O)cc(OC)c1/C=C/C1=CC(=O)[C@H]2C[C@@H]1C2(C)C	Non-toxic	11.5	55.8%					
COc1cc(/C=C/C2=CC(=O)[C@H]3C[C@@H]2C3(C)C)cc(OC)c1	Non-toxic	3.14	inactive					
O=C1O[C@H]([C@@H](O)CO)C(O)=C1O								74
COc1cc(O)ccc1/C=C/C1=CC(=O)[C@H]2C[C@@H]1C2(C)C	Non-toxic	7.37	38.1%					
CC1(C)[C@@H]2C[C@H]1C(/C=C/c1ccccn1)=CC2=O	Non-toxic	1.63	inactive	Active				
CC1(C)[C@@H]2C[C@H]1C(/C=C/c1ccc(O)cc1)=CC2=O	Non-toxic	10.7	19.1%	Active	inactive	Active		
C[C@]12N[C@H](Cc3ccccc31)c1ccccc12 [DIZOCILPINE]	Non-toxic			Active		Active		
CC1(C)[C@@H]2C[C@H]1C(/C=C/c1ccccc1)=CC2=O	Non-toxic	1.92	inactive					
Cc1c(C)c2c(c(C)c1O)CCC(C)(C(=O)O)O2 (stereo not given)		3.11						
CC1(C)[C@@H]2C[C@H]1C(/C=C/c1ccncc1)=CC2=O	Non-toxic	1.56	inactive					
COc1ccc(OC)c(/C=C/C2=CC(=O)[C@H]3C[C@@H]2C3(C)C)c1	Non-toxic	2.25	inactive					
